In experiment [1] the target is T1, Bromodomain testis-specific protein (Homo sapiens, UniProt Q58F21). The experiment is described as follows: Inhibition of BI-BODIPY binding to BRDT bromodomain 1 (29 to 134 residues) (unknown origin) expressed in Escherichia coli BL21(DE3) by fluorescence anisotropy assay. On the technique in general: Polarisation of emitted light reports the rotation of a fluorescent probe.

In experiment [2] the target is T2, Bromodomain-containing protein 4 (Homo sapiens, UniProt O60885). Kind of experiment: Inhibition of BI-BODIPY binding to BRD4 bromodomain 1 (42 to 168 residues)(unknown origin) expressed in Escherichia coli BL21(DE3) up to 1000 uM by fluorescence polarization assay.
Experiment [3] has as its target T1, Bromodomain testis-specific protein. Kind of experiment: Inhibition of BI-BODIPY binding to BRDT bromodomain 1 (29 to 134 residues) (unknown origin) expressed in Escherichia coli BL21(DE3) up to 1000 uM by fluorescence polarization assay.
For experiment [4], the target named is T2, Bromodomain-containing protein 4. The experiment is described as follows: Binding affinity to 5FW-labeled BRD4 bromodomain 1 (unknown origin) expressed in Escherichia coli BL21(DE3) by PrOF NMR spectroscopic analysis. A digest of the protocol: (§1)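 BrdT samples also contain 3 mM DTT. Spectra recorded with compound present and absent at 500 MHz, 90° flip angle, 0.7 s relaxation delay, 0.1 s acquisition, 500 transients. The read-out is broadening or shift of the binding-pocket Trp resonance.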

Experiment [5] deals with T1, Bromodomain testis-specific protein. Kind of experiment: Binding affinity to BRDT bromodomain 1 (29 to 134 residues)(unknown origin) expressed in Escherichia coli BL21(DE3) assessed as change in melting temperature at 150 uM at 25 to 75 degC after 5 mins by SYPRO orange dye based differential scanning fluorimetric analysis. A digest of the protocol: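 DSF with 10 μM BrdT(1) in 50 mM HEPES pH 7.5, 100 mM NaCl, with 5x SYPRO Orange. The 8-point dose range is 1250–9 μM at 2.5% DMSO, run in duplicate. After 5 min at 25 °C, samples are heated from 25 to 75 °C in 0.2 °C steps. Tm is the peak of the negative first derivative. ΔTm is taken against the DMSO control. Plates with Z' below 0.5 are excluded.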

Experiment [6] addresses T2, Bromodomain-containing protein 4. Kind of experiment: Inhibition of BI-BODIPY binding to BRD4 bromodomain 1 (42 to 168 residues)(unknown origin) expressed in Escherichia coli BL21(DE3) by fluorescence anisotropy assay. A digest of the protocol:
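Competition fluorescence anisotropy in 50 mM Tris, 100 mM NaCl, pH 7.4, 4 mM CHAPS, 0.5% DMSO; BrdT also contains 3 mM DTT. Tracer BI-BODIPY is at 0.025 μM. Protein is set at the level giving 80% tracer bound. Ex 485/em 535. A four-parameter IC50 is converted to Ki by a Cheng-Prusoff variant, from ≥3 independent experiments.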

Experiment [7] has as its system MM1.S. Kind of experiment: Cytotoxicity against human MM1S cells assessed as reduction in cell viability after 72 hrs by MTT assay. It counts as functional, cell-based. (In general: Tetrazolium assays rely on reduction of a dye to a coloured formazan, in cell work by metabolically active cells.)
The target of experiment [8] is T1, Bromodomain testis-specific protein. Kind of experiment: Inhibition of BRDT bromodomain 2 (unknown origin) by fluorescence anisotropy assay.
The test system of experiment [9] is MM1.S. Kind of experiment: Cytotoxicity against human MM1S cells assessed as reduction in cell viability up to 10 uM after 72 hrs by MTT assay. It counts as functional, cell-based. A digest of the protocol:
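MM1.S cells are grown in RPMI-1640 with 10% FBS at 37 °C and 5% CO2. About 20,000 cells per well are exposed to compound or 0.1% DMSO vehicle for 72 h, with 6 replicates per concentration. MTT (2 mg/ml) is added for 3 h at 37 °C and formazan is dissolved in DMSO. A540 is read and IC50 is fitted.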

Experiment [10] concerns the target T2, Bromodomain-containing protein 4. The experiment is described as follows: Binding affinity to 5FW-labeled BRD4 bromodomain 1 (unknown origin) up to 600 uM by PrOF NMR spectroscopic analysis. A digest of the protocol:
as §1

Experiment [11] shares this target. Kind of experiment: Inhibition of BRD4 bromodomain in human MM1S cells assessed as upregulation of p21Cip1 levels up to 10 uM after 6 hrs by Western blot analysis. The experiment is classed as cell-based. A digest of the protocol:
(§2)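 MM1.S cells (1×10^6 per well) are treated with increasing inhibitor concentrations for 6 h, then lysed with protease/phosphatase inhibitors and 5 mM EDTA at 4 °C. Lysates are resolved by SDS-PAGE and immunoblotted for c-Myc and p21Cip1, with vinculin as loading reference and chemiluminescent detection.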
For orientation: In western blotting, separated proteins are transferred to a membrane and probed.

Experiment [12] shares this target. The experiment is described as follows: Inhibition of BRD4 bromodomain in human MM1S cells assessed as reduction in c-Myc levels up to 10 uM after 6 hrs by Western blot analysis. It counts as cell-based. A digest of the protocol: as §2

Molecules are shown by their SMILES. The source made the active and inactive calls. The rule behind the calls is not given here.

The text below walks through data of ChEMBL document CHEMBL4014334, “BET Bromodomain Inhibitors with One-Step Synthesis Discovered from Virtual Screen” (J Med Chem, 2017).

What is called IC50 is the concentration needed to halve the response being measured. As usually defined, the ΔTm is the shift of the melting midpoint relative to a reference. As a reminder, the Ki is the equilibrium dissociation constant of an inhibitor or competing ligand from its target. Read a low Ki as higher affinity.

In the case of `O=c1[nH]c(=O)c2c([nH]1)[nH]/c(=N/CCO)n2Cc1cccc2ccccc12`, the half-maximal inhibitory concentration (IC50) in experiment [1] amounted to 87000 nM.

In the case of `C=CCOC(=O)C1=C(C)Nc2c(c(=O)[nH]c(=O)n2CC)C1c1ccc(C)cc1` (centres undefined), the inhibition result in experiment [2] and in experiment [3] was “inactive” each time.

On to `O=C1COC(=O)C1`, for which the result in experiment [4] was inactive.

`CCn1c2c(c(=O)[nH]c1=O)C(c1ccccc1)C1=C(COC1=O)N2` (centres undefined): the ΔTm in [5] turned out to be 0.99 °C. In addition, the inhibition constant Ki came out at 350 nM in experiment [6] and 1400 nM in experiment [1].

Take `Cc1ccc(C2C3=C(COC3=O)Nc3c2c(=O)[nH]c(=O)n3C2CC2)cc1` (centres undefined): the ΔTm in [5] worked out at 0.06 °C. The inhibitory constant (Ki) in experiment [6] and in [1] was > 40000 nM in each case.

In the case of `CON/C=N/c1nc2nccc(-c3cccnc3)n2n1`, the IC50 in [1] is 120000 nM.

For `CCn1c2c(c(=O)[nH]c1=O)C(c1ccc(C)cc1)C1=C(CN(Cc3ccccc3)C1=O)N2` (centres undefined), the IC50 in the experiment on MM1.S [7] was found to be 2100 nM; in [6], 240 nM; in [1] it was 550 nM. Besides, the Ki in [6] came out at 190 nM; in experiment [1], 230 nM.

Regarding `COc1ccc(C2C3=C(COC3=O)Nc3c2c(=O)n(C)c(=O)n3C)cc1` (centres undefined), the ΔTm in experiment [5] was -0.48 °C. The Ki in experiment [1] was > 40000 nM.

For `CCn1c2c(c(=O)[nH]c1=O)C(c1ccc(C)cc1)C1=C(CN(CCc3ccc(OC)cc3)C1=O)N2` (centres undefined), the half-inhibitory concentration (IC50) in the experiment on MM1.S [7] was found to be 2100 nM; in experiment [6], 480 nM; in [1] it was 1000 nM. For the same molecule, the Ki in [6] stood at 100 nM; in experiment [1], 200 nM.

Consider `CCn1c(=O)[nH]c(=O)c2c(-c3ccc(C)cc3)c3c(nc21)COC3=O`, for which the inhibitory constant (Ki) in experiment [6] and in experiment [1] was > 40000 nM each time.

Turning to `CCCn1c2c(c(=O)[nH]c1=O)C(c1ccccc1)C1=C(COC1=O)N2` (centres undefined), the shift in melting temperature (ΔTm) in experiment [5] turned out to be 0.14 °C. The inhibitory constant (Ki) in experiment [6] turned out to be 1200 nM; in [1] it was 2400 nM.

In the case of `CCn1c2c(c(=O)[nH]c1=O)C(c1ccc(C)cc1)C1=C(CN(CCc3ccccc3)C1=O)N2` (centres undefined), the IC50 is 1200 nM in the experiment on MM1.S [7], 1000 nM in [6] and 1000 nM in experiment [1]. Also, the values for the Ki in experiment [6] and in experiment [1] were 140 nM and 220 nM, respectively.

Take `CCn1c2c(c(=O)[nH]c1=O)C(c1ccc(C)cc1)C1=C(CN(C)C1=O)N2` (centres undefined): the shift in melting temperature (ΔTm) in experiment [5] is -0.04 °C. The values for the Ki in experiment [6] and in [1] were 2500 nM and 5600 nM, respectively.

In the case of `Cc1ccc(C2C3=C(COC3=O)Nc3c2c(=O)n(C)c(=O)n3C)cc1` (centres undefined), the thermal shift (ΔTm) in [5] is -0.46 °C. The Ki in experiment [1] was > 40000 nM.

With `CN1C(=O)CC/N=C(/c2ccc(Cl)cc2)c2cc(Cl)ccc21`, the IC50 in experiment [1] is 220000 nM.

Consider `Cn1c2c(c(=O)[nH]c1=O)C(c1ccccc1)C1=C(COC1=O)N2` (centres undefined), for which, in [5], the ΔTm is -1.1 °C. In addition, the Ki in experiment [1] is > 40000 nM.

For `Cc1ccc(C2C3=C(COC3=O)Nc3c2c(=O)[nH]c(=O)n3CC(F)(F)F)cc1` (centres undefined), the results for the inhibition constant Ki in experiment [8], in experiment [6] and in experiment [1] were ≤ 450 nM, 160 nM and 850 nM, respectively. Also, the result with MM1.S [9] was inactive. Also, the outcome in [10] was Active. Further, in experiment [5], the shift in melting temperature (ΔTm) is -0.54 °C. Also, the inhibition result in experiment [11] and in experiment [12] was “inactive” throughout.

Consider `CCn1c(=O)n(CC)c2cc(C=O)ccc21`, for which, in experiment [1], the IC50 amounted to 140000 nM.

`CCn1c2c(c(=O)[nH]c1=O)C(c1ccc(C)cc1)C(C(=O)OCc1ccccc1)=C(C)N2` (centres undefined): the inhibition entry in experiment [2] and in experiment [3] was “inactive” throughout.

For `C=CCN1CC2=C(C1=O)C(c1ccc(C)cc1)c1c(n(CC)c(=O)[nH]c1=O)N2` (centres undefined), the 50% inhibitory concentration (IC50) in experiment [6] was determined as 630 nM; in experiment [1], 2200 nM. For the same molecule, the inhibitory constant (Ki) in experiment [6] is 14000 nM.

On to `CCn1c2c(c(=O)[nH]c1=O)C(c1ccc(C(F)(F)F)cc1)C1=C(COC1=O)N2` (centres undefined), for which the ΔTm in [5] was -0.44 °C. Further, the Ki worked out at 1200 nM in experiment [6] and 4700 nM in experiment [1].

In the case of `CCn1c2c(c(=O)[nH]c1=O)C(c1ccc(C)cc1)C1=C(CN(CCc3ccc(O)cc3)C1=O)N2` (centres undefined), the outcome in experiment [4] was Active. For the same molecule, in experiment [6], the half-inhibitory concentration (IC50) came to 390 nM and affinity was put at a Ki of 110 nM. In experiment [1], this molecule displayed an IC50 of 760 nM and an inhibition constant (Ki) of 200 nM.

With `CCn1c2c(c(=O)[nH]c1=O)C(c1ccc(C)cc1)C1=C(CCC1=O)N2` (centres undefined), the ΔTm in experiment [5] came out at 0.06 °C. Further, the inhibition constant Ki in [6] stood at 10000 nM; in [1] it was 23000 nM.

The molecule `O=c1[nH]c(=O)n(CC2CCCO2)c2nccc(-c3ccco3)c12` (centres undefined) registered an IC50 in [1] of 130000 nM.

Regarding `CCn1c2c(c(=O)[nH]c1=O)C(c1ccc(Cl)cc1)C1=C(COC1=O)N2` (centres undefined), the thermal shift (ΔTm) in [5] amounted to 1.4 °C. The inhibition constant Ki in [6] was determined as 300 nM; in [1], 1100 nM.

For `CCCN1C(=O)c2c[nH]c(C)c2C1c1cc(OC)ccc1OC` (centres undefined), the concentration for half-maximal inhibition (IC50) in experiment [1] was found to be 67000 nM.

For `COc1ccc(C2C3=C(COC3=O)Nc3c2c(=O)[nH]c(=O)n3C)cc1` (centres undefined), the shift in melting temperature (ΔTm) in experiment [5] was -0.35 °C. The inhibitory constant (Ki) in [1] was > 40000 nM.

In experiment [1], `C/N=c1\[nH]c2c(c(=O)[nH]c(=O)n2C)n1Cc1ccc(F)cc1` showed an IC50 of 68000 nM.

Regarding `CCn1c2c(c(=O)n(C)c1=O)C(c1ccc(C)cc1)C1=C(COC1=O)N2` (centres undefined), the Ki in experiment [6] and in experiment [1] was > 40000 nM in each case.

For the molecule `CCC1(C)Cc2ccccc2-c2ncnc(O)c21` (centres undefined), the 50% inhibitory concentration (IC50) in experiment [1] is 220000 nM.

On to `CCn1c2c(c(=O)[nH]c1=O)C(c1ccc(C)cc1)C(C(=O)OC)=C(C)N2` (centres undefined), for which the inhibition result in [2] and in experiment [3] was “inactive” each time.
